Our source for the Partition coefficient and SER values is ChEMBL document CHEMBL1122141, “Potential radiosensitizing agents. 4. 2-Nitroimidazole nucleosides” (J Med Chem, 1982).

Data set [1] is described as follows: Partition coefficient of the compound. In kind it is ADME. Conditions: octanol/water.
The subject of data set [2] is V79. Kind of data set: In vitro radiosensitizing activity against V-79 hypoxic cells was determined in the presence of the sensitizer under nitrogen at a concentration of 1.0 mM. In kind it is functional, Cricetulus griseus. Put shortly: (§1)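 Asynchronous monolayer V-79 Chinese hamster cells from exponential cultures, plated in dishes and made hypoxic by purging sealed containers with 95% nitrogen/5% CO2. Drug exposure was 1 h at 37 °C under hypoxia, followed by cobalt-60 irradiation (~240 rad/min, 400–2700 rad). Colonies were grown 6 days at 37 °C, then fixed in ethanol, stained with methylene blue and counted. SER = D0 of hypoxic controls / D0 of drug-treated hypoxic cells.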

In data set [3] the test system is V79. Kind of data set: In vitro radiosensitizing activity against V-79 hypoxic cells was determined in the presence of the sensitizer under nitrogen at a concentration of 0.05 mM. In kind it is functional, Cricetulus griseus. Summed up: as §1
Data set [4] concerns V79. Kind of data set: In vitro radiosensitizing activity against V-79 Hypoxic cells was determined in the presence of the sensitizer under nitrogen at a concentration of 0.1 mM. In kind it is functional, Cricetulus griseus. Put shortly: as §1
Data set [5] concerns V79. Kind of data set: In vitro radiosensitizing activity against V-79 hypoxic cells was determined in the presence of the sensitizer under nitrogen at a concentration of 0.5 mM. In kind it is functional, Cricetulus griseus. Summed up:
as §1

In data set [6] the test system is V79. Nature of the data set: In vitro radiosensitizing activity against V-79 hypoxic cells was determined in the presence of the sensitizer under nitrogen at a concentration of 0.25 mM. In kind it is functional, Cricetulus griseus. Put shortly: as §1

Turning to `O=C(OC[C@H]1O[C@@H](n2ccnc2[N+](=O)[O-])[C@H](OC(=O)c2ccccc2)[C@@H]1OC(=O)c1ccccc1)c1ccccc1`, the Partition coefficient in data set [1] was 15.66. For the same molecule, in the data set with V79 [2] (in the assay text read “0.01 mM” for “1.0 mM”), the SER is listed as 1.

In turn, `CC(=O)OCC1SC(n2ccnc2[N+](=O)[O-])C(OC(C)=O)C(OC(C)=O)C1OC(C)=O` (stereo not drawn) returned a Partition coefficient in data set [1] of 4.22. Besides, the SER in the data set with V79 [3] is reported as 1.1.

`CC(=O)OCC1OC(n2ccnc2[N+](=O)[O-])C(OC(C)=O)C(OC(C)=O)C1OC(C)=O` (stereo not drawn): the Partition coefficient in data set [1] is listed as 3.31. In addition, in the data set with V79 [4], the SER amounted to 1.2.

In data set [1], `O=[N+]([O-])c1nccn1C1O[C@H](CO)[C@@H](O)[C@H]1O` (stereo partly drawn) registered a Partition coefficient of 0.07. Further, the SER with V79 [5] was 1.4.

Regarding `O=[N+]([O-])c1nccn1C1OC(CO)C(O)C(O)C1O` (stereo not drawn), in data set [1], the Partition coefficient is listed as 0.04. Further, the SER with V79 [2] came out at 1.

Molecule `COC(=O)C1(n2ccnc2[N+](=O)[O-])CC(OC(C)=O)C(NC(C)=O)C(C(OC(C)=O)C(COC(C)=O)OC(C)=O)O1` (stereo not drawn) came in with a Partition coefficient in data set [1] of 2.56. The SER in the data set on V79 [6] is listed as 1.2; in the data set on V79 [5] it was 1.4; in the data set on V79 [2], 1.6.

`O=[N+]([O-])c1nccn1C1SC(CO)C(O)C(O)C1O` (stereo not drawn) registered a Partition coefficient in data set [1] of 0.22. Also, the SER with V79 [6] amounted to 1.2; with V79 [5], 1.4; with V79 [2] it was 1.7.
